Screens from PubChem BioAssay.
An excerpt weighted towards active compounds, which were near 4.2% of everything screened.
hERG rescue = hERG rescue from dofetilide block, primary screen, cell-based, CHO-hERG, FluxOR thallium flux, dofetilide IC70; Voltage-gated inwardly rectifying potassium channel KCNH2 (Homo sapiens), Q12809; dofetilide IC70 present; activation (rescue from dofetilide block), less the hit threshold, % at 10 µM; hit rate 0.51% among 310,000; AID 1511, 2009;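 active = activation above the mean of controls blocked by dofetilide plus 5 SD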;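 note: thallium influx through hERG after potassium depolarization seen as dye fluorescence rise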
KCNQ1 act = potentiators or activators of KCNQ1 channel, primary screen, cell-based, thallium flux, high-throughput; hit rate 0.35% among 310,000; Potassium voltage-gated channel subfamily KQT member 1 (Homo sapiens), P51787; CHO-K1 KCNQ1, thallium flux FluxOR fluorescence; hits give high values; B-score at 10 µM;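 active = fluorescence ratio B-score, a plate-corrected score, at least three library SD, with initial intensity B-score within 5 SD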
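System: Stable KCNQ1 CHO-K1 line | Incubation: 90 min dye loading and 20 min compound exposure, both at room temperature | Measure: Ratio B score | Medium: Assay buffer for compound exposure, DMSO matched across wells | Compound dosing: Single-concentration screen | Probe or stimulus: K+/Tl+ depolarizing stimulus | Measured by: Kinetic FluxOR fluorescence, 10 s baseline plus 110 s post-stimulus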
Mot1-301 SUMO = yeast Mot1-301 growth rescue at high temperature, primary screen, SUMOylation pathway inhibitor project, S. cerevisiae, ATP luminescence, 38.5C; growth rescue, % at 18.8 µM; S. cerevisiae Mot1-301 growth rescue; percent above DMSO median, 100 means doubled; hit rate 1% among 320,000; AID 2716, 2010;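 active = every valid replicate shows activation above 250% relative to neutral control wells; inactive = the rest, any valid replicate at or below 250%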;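 note: OY570 slx delta 5 strain wells were the positive control but not used for scaling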
AI-2 QS modul = Vibrio harveyi AI-2 quorum sensing modulators, primary screen, JMH597 strain, luminescence/OD600 ratio | activity change, % at 7.5 µM | AID 2094, 2009 | Vibrio harveyi JMH597 AI-2 luminescence/OD600 ratio, 9 h; hits give low values; strain lacks LuxN and CqsS sensors; 0 = neutral-control median | hit rate 0.4% among 300,000; in the data active = activity change below about -75%, passing the limit was not always enough;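 note: luminescence divided by OD600 gain over 9 h not by final OD600 alone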
KCC2 mod = KCC2 cotransporter modulators, thallium flux, primary screen, cell-based, HEK293 KCC2, FluoZin-2 fluorescence, MLSMR; hit rate 2.2% among 190,000; B-score of Tl+ flux slope (higher = more flux/activation; lower = inhibition) at 10 µM; Solute carrier family 12 member 5 (Homo sapiens), Q9H2X9; KCC2 cells, thallium flux FluoZin-2 fluorescence;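 active = thallium flux slope and its plate-corrected score both differing from the plate sample mean at a set confidence after two filtering rounds, in either direction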;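 note: slope of fluorescence scaled to starting intensity during 10 to 20 s after thallium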
Target sequence (Q9H2X9 whole entry, looked up): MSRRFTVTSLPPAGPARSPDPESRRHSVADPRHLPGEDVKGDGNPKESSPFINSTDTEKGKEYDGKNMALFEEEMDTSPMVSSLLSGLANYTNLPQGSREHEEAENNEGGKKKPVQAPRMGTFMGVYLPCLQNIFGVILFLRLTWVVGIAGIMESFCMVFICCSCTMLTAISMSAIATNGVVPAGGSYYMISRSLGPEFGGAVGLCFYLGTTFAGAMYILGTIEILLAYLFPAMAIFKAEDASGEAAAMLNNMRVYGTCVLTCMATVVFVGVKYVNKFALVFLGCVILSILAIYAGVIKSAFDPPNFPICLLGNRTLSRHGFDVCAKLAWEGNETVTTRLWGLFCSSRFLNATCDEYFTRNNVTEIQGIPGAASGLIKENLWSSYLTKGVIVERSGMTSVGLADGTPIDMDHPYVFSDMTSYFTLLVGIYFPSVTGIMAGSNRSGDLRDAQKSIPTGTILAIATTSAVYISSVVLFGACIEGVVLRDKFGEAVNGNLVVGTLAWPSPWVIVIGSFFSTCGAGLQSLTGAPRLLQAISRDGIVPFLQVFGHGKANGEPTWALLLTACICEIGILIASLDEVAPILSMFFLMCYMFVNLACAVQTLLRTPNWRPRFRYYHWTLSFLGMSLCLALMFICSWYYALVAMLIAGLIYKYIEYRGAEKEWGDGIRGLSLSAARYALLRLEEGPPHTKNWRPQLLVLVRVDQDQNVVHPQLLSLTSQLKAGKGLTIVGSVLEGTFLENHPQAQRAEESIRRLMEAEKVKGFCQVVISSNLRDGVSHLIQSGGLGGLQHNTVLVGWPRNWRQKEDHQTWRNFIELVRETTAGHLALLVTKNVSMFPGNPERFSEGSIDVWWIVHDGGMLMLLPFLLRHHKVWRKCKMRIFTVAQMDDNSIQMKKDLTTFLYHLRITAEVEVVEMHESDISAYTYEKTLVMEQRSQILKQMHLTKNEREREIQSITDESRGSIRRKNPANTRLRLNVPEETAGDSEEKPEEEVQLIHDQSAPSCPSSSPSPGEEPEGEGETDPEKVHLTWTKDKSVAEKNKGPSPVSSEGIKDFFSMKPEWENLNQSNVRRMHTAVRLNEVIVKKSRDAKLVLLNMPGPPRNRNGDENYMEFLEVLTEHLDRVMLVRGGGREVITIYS
KCNQ1 block = inhibitors of human KCNQ1 channel, primary screen, cell-based, thallium flux, high-throughput | Potassium voltage-gated channel subfamily KQT member 1 (Homo sapiens), P51787 | CHO-K1 KCNQ1, FluxOR thallium flux fluorescence; hits give high values | B-score at 10 µM | hit rate 1.3% among 310,000 | AID 2642, 2010;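 active = compounds whose thallium flux B-score, printed positive for inhibition, exceeds three library SD while starting fluorescence stays within three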;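 note: channel opened by potassium depolarization with thallium stimulus after 20 min compound exposure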
Numbers without * were called inactive; i = inactive; u = inconclusive; x = no result shown.

SMILES | hERG rescue | KCNQ1 act | Mot1-301 SUMO | AI-2 QS modul | KCC2 mod | KCNQ1 block
Cc1ccc(C(=O)NC(=S)NNC(=O)COc2ccc([N+](=O)[O-])cc2)cc1 | -8 | 8* | -1 | u | x | i
O=C(Nc1ccc(Cl)cc1)Nc1nnc(SCc2ccccc2)s1 | -10 | i | x | 25 | 0.69 | 6*
NS(=O)(=O)c1ccc(NC(=O)COC(=O)CNC(=O)C23CC4CC(CC(C4)C2)C3)cc1 | -21 | i | x | 0 | 0.55 | i
COc1ccc(C(=O)OCC(=O)Nc2sccc2C(N)=O)cc1[N+](=O)[O-] | x | x | 2 | x | x | x
Cc1ccnc(NC(=O)c2ccc([N+](=O)[O-])o2)c1 | -11 | i | -39 | -252* | -0.0065 | i
Cn1c(N)c(C(=O)COC(=O)Cc2cccc(C(F)(F)F)c2)c(=O)n(C)c1=O | x | x | -13 | x | x | x
CCc1ccc(/C=c2\s/c(=C\C(=O)C(C)(C)C)[nH]c2=O)cc1 | 4 | i | 129 | 63 | 7* | i
CCN(C[C@H]1N[C@@](C)(C(=O)OC)[C@H]2C(=O)N(C)C(=O)[C@@H]12)C(=O)COc1ccccc1 | x | x | -1 | x | x | x
CCc1ccc([C@@H]2CC=C(C(=O)O)[C@H](c3ccccc3F)N2S(=O)(=O)c2ccc(C)cc2)cc1 | x | x | 302* | x | x | x
CCN(CC)c1nc(C(F)(F)F)nc2c1nnn2Cc1ccccc1 | -6 | i | -7 | 17 | x | 6*
COc1ccc(OC)c(CNC(=O)CCC(=O)N2Cc3cccc(OC)c3Oc3ncccc32)c1 | -8 | i | -5 | 0 | x | i
CCOc1ccc(-c2c[n+]3c(n2-c2ccccc2)CCCCC3)cc1 | -20 | i | 259 | 15 | -1.3 | 7*
CCSc1nnc(NC(=O)c2cnccn2)s1 | -1 | i | -8 | -2 | x | i
N#Cc1c2c(c(-c3ccccc3Cl)[nH]c1=S)CCCC2 | x | x | x | x | 40* | x
COC(=O)c1nn(-c2ccc(OC)cc2)ccc1=O | -3 | i | -12 | 14 | x | i
CCOC(=O)/C(C#N)=C/c1cc(C)n(-c2ccc(C)cc2)c1C | -4 | i | 392 | 7 | -0.16 | i
COc1ccc(OCC(=O)NNC(=O)C(=O)Nc2cc(OC)ccc2OC)cc1 | 15* | i | 5 | 23 | x | i
CCn1c(SCC(=O)NC(=O)NCc2ccco2)nc2sc(C)c(C)c2c1=O | 9.2* | 12* | x | 18 | 16* | i
CCOC(=O)c1c(NC(=O)CNCC(O)CO)sc(C)c1C (stereo not drawn) | -3 | i | 295* | -7 | x | i
COC(=O)c1ccc(NC2=C(Cl)C(=O)OC2OC(=O)c2ccccc2)cc1 (stereo not drawn) | -29 | i | x | 43 | -0.21 | i
Cc1oc2cc([N+](=O)[O-])c(O)c([N+](=O)[O-])c2c1C(=O)c1ccc(Cl)cc1 | -10 | i | -12 | 25 | -2.2 | 6*
COC(=O)c1cc(=O)n(CCc2ccc(OC)cc2)c(=Nc2ccc(F)c(Cl)c2)s1 | -12 | i | -4 | 25 | -0.66 | i
CCOc1ccc(C(C)=O)cc1CN1C(=O)C(=O)N(CC)C1=O | -12 | i | 9 | 4 | 1.1 | i
Cc1ccc2nc3c(cc(C(=O)NCc4ccco4)c(=N)n3C3CCCC3)c(=O)n2c1 | -26 | i | -2 | x | x | 8*
NC(=O)C1CCN(Cc2nc3cc(C(F)(F)F)ccc3c(=O)[nH]2)CC1 | -9 | i | x | 28 | -0.71 | i
